Results on 14 compounds are retold here after ChEMBL document CHEMBL1129596, “Synthesis, biological activity, and molecular modeling of selective 5-HT(2C/2B) receptor antagonists” (J Med Chem, 1996).

The target in test [1] is 5-hydroxytryptamine receptor 2A (Rattus norvegicus, UniProt P14842). Nature of the test: Displacement of [3H]ketanserin from 5-HT2A receptor of rat frontal cortex. It is filed as tissue-based. The essentials:
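Radioligand binding in rat frontal cortex membranes with [3H]ketanserin as the labelled ligand. Values are the mean of at least two determinations, each within 0.2 log unit of the mean.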
(In general: Loss of bound radioactivity is the signal in a displacement assay; it reports binding, not function.)

In test [2] the target is T1, 5-hydroxytryptamine receptor 2C (Rattus norvegicus, UniProt P08909).
T1 sequence (P08909 whole entry): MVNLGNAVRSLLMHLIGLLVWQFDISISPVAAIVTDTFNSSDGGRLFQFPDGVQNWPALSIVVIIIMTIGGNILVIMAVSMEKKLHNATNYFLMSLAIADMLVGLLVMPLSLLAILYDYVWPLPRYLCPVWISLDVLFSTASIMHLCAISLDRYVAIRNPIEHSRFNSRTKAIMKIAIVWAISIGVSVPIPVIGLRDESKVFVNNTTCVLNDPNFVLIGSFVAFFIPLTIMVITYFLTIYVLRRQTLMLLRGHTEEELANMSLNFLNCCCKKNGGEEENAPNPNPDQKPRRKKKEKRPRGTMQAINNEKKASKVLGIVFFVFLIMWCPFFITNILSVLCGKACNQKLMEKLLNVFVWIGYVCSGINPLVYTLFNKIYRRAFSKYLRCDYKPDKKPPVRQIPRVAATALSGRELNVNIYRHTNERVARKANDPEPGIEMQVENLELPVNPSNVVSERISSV
The test is described as follows: Displacement of [3H]mesulergine from rat 5-HT2C receptor expressed in HEK293. The essentials: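 Binding to cloned rat 5-HT2C receptors expressed in HEK 293 cells, with [3H]mesulergine as radioligand. Each value is the mean of at least two determinations, each lying within 0.2 log unit of the mean.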

The target of test [3] is 5-hydroxytryptamine receptor 2B (Rattus norvegicus, UniProt P30994). The test is described as follows: Inhibition of 5-HT binding to 5-HT2B receptor of Rat stomach fundus. The test is classed as tissue-based. As to conditions: read-out: pA2 (converted). In short, it runs like this:
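Functional rather than binding assay: inhibition of 5-HT-induced contractions of isolated rat stomach fundus. Values are the mean of at least two determinations, each within 0.2 log unit of the mean.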

Test [4] has as its target Serotonin receptor 2a and 2c (5HT2A and 5HT2C) (Rattus norvegicus) (UniProt P08909+P14842). The test is described as follows: Relative affinity for 5-hydroxytryptamine 2C over 5-hydroxytryptamine 2A receptors. It is filed as protein assay.

Structures are written as SMILES.

Chain of 5-hydroxytryptamine receptor 2A (P14842 whole entry): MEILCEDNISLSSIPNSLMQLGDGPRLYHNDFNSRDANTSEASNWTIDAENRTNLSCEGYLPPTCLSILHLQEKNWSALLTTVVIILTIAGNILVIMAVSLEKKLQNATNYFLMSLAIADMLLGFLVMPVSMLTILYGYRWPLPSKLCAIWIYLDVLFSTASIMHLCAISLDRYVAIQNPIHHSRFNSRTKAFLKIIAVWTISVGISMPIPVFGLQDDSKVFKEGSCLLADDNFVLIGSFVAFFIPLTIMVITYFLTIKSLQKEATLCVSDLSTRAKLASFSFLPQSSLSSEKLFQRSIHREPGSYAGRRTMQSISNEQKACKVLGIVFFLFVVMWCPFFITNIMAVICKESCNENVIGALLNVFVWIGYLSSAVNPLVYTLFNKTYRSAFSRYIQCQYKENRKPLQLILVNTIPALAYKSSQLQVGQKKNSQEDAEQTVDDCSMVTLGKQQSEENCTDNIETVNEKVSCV
Chain of 5-hydroxytryptamine receptor 2B (P30994 whole entry): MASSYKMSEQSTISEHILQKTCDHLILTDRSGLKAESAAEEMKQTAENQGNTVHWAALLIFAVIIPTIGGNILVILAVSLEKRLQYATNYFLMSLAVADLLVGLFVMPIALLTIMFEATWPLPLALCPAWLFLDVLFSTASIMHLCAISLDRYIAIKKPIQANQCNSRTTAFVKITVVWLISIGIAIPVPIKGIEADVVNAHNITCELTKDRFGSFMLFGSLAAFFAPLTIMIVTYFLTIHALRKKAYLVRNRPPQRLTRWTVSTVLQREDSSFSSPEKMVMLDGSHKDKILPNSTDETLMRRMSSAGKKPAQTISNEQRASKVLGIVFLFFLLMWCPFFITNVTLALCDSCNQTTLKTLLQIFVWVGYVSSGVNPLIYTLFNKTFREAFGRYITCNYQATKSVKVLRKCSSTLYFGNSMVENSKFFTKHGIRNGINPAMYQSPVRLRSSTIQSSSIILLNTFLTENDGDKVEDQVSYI
Chain of Serotonin receptor 2a and 2c (5HT2A and 5HT2C) (Rattus norvegicus) (P14842 whole entry, looked up, one chain of several): as the sequence (P14842 whole entry) above

Broadly, the Ki is the dissociation constant of the complex between target and ligand, obtained from inhibition or displacement. Lower therefore signals tighter binding. For the compound `Cc1coc2cc3c(cc12)CCN3C(=O)Nc1cccnc1`, the Ki is 398 nM in test [1] and 2.51 nM in test [2]. Also, the Kb in test [3] was 1.26 nM. Also, the Selectivity ratio in test [4] was 160.

With `CC(C)n1ccc2cc3c(cc21)CCN3C(=O)Nc1cccnc1`, the Ki was 3980 nM in test [1] and 10 nM in test [2]. Also, the Kb in test [3] was 6.31 nM. In addition, in test [4], the Selectivity ratio is 400.

Take `Cn1ccc2cc3c(cc21)CCN3C(=O)Nc1cccnc1`: the Ki in test [1] is 501 nM; in test [2] it was 5.01 nM. Besides, in test [3], the Kb was 3.16 nM. Moreover, in test [4], the Selectivity ratio came out at 100.

On to `Cn1ccc2c3c(ccc21)N(C(=O)Nc1cccnc1)CC3`, for which the Ki in test [1] is 2000 nM; in test [2], 25.1 nM. In addition, the Kb in test [3] was 15.8 nM.

Turning to `O=C(Nc1cccnc1)N1CCc2cc3c(ccn3Cc3ccccc3)cc21`, the inhibition constant Ki was greater than 6310 nM in test [1] and 50.1 nM in test [2]. The Kb in test [3] was 200 nM. Also, the Selectivity ratio in test [4] is greater than 130.

`Cn1ccc2ccc3c(c21)CCN3C(=O)Nc1cccnc1`: the inhibitory constant (Ki) in test [1] was 3160 nM; in test [2], 63.1 nM. Also, the Selectivity ratio in test [4] stood at 50.

`Cn1ccc2cc3c(cc21)N(C(=O)Nc1cccnc1)CC3` gave a Ki in test [2] of 1260 nM. This lies in the single-digit micromolar range.

On to `CCCn1ccc2cc3c(cc21)CCN3C(=O)Nc1cccnc1`, for which the Ki in test [1] is 3160 nM; in test [2], 12.6 nM. In addition, the Kb in test [3] is 7.94 nM. Also, the Selectivity ratio in test [4] amounted to 250.

In the case of `CCn1ccc2cc3c(cc21)CCN3C(=O)Nc1cccnc1`, the Ki was 1260 nM in test [1] and 7.94 nM in test [2]. In addition, the Kb in test [3] is 10 nM. Besides, in test [4], the Selectivity ratio was determined as 160.

As for `Cc1cc2cc3c(cc2n1C)CCN3C(=O)Nc1cccnc1`, the inhibition constant Ki is 3160 nM in test [1] and 39.8 nM in test [2]. Also, the Kb in test [3] was 20 nM. Besides, the Selectivity ratio in test [4] was determined as 80.

For the compound `O=C(Nc1cccnc1)N1CCc2cc3sccc3cc21`, the Ki is 251 nM in test [1] and 7.94 nM in test [2]. For the same compound, in test [3], the Kb was 10 nM. Also, the Selectivity ratio in test [4] was 30.

For the compound `O=C(Nc1cccnc1)N1CCc2cc3[nH]ccc3cc21`, the Ki was 1580 nM in test [1] and 126 nM in test [2]. For the same compound, the Kb in test [3] is 31.6 nM. The Selectivity ratio in test [4] is 13.

On to `CN1CCc2cc3c(cc21)CCN3C(=O)Nc1cccnc1`, for which the Ki is 5010 nM in test [1] and 63.1 nM in test [2]. Further, the Kb in test [3] is 12.6 nM. The Selectivity ratio in test [4] was 80.

`Cn1ccc2c3c(ccc21)CCN3C(=O)Nc1cccnc1` gave an inhibition constant (Ki) in test [2] of 200 nM.
